For 20 compounds, viability, Activity and IC50 results are on record in ChEMBL document CHEMBL2439950, “Arylamino methylene bisphosphonate derivatives as bone seeking matrix metalloproteinase inhibitors” (Bioorg Med Chem, 2013).

Data set [1] can be described thus: Cytotoxicity against human HepG2 cells assessed as cell viability at 100 uM after 48 hrs by MTT assay. In kind it is cell-based. As to conditions: read-out: Activity. An outline of the steps:
(§1)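 J774 A.1 cells were grown in DMEM and HepG2 in MEM, each with 10% FBS, penicillin, streptomycin and 2 mM L-glutamine, at 37 °C in 5% CO2. Seeded at 1-5·10^4 cells/well with half-log diluted compounds, 1% DMSO final, for 48 h. MTT was added to 0.5 mg/mL final for 3-4 h, solubilized in 50% DMSO/50% EtOH, and read at 570 nm. Background came from Triton X-100 lysed wells, and viability was taken relative to untreated controls.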
(In general: Tetrazolium assays rely on reduction of a dye to a coloured formazan, in cell work by metabolically active cells.)

A short description of data set [2]: Cytotoxicity against mouse J774A1 cells assessed as cell viability at 100 uM after 48 hrs by MTT assay. In kind it is functional. As to conditions: J774.A1, 48 h, read-out: Activity. A digest of the protocol: as §1
Another data set deals with Hydroxyapatite. As to the kind of experiment: Binding affinity to bone mineral hydroxyapatite assessed as adsorbed level at 100 uM after 2 hrs by UV-spectrophotometric analysis. An outline of the steps: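 Duplicate 5 ml aliquots of 100 μM bisphosphonic acid in 50 mM Tris-HCl pH 7.5, stirred with 4 mg hydroxyapatite at 37 °C for 2 h. After centrifugation (10 min, 8000 rpm) and 0.22 μm filtration, supernatant absorbance was quantified against calibration lines.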

Data set [3] has as its target Matrix metalloproteinase-14 (Homo sapiens, UniProt P50281). In words: Inhibition of MMP14 catalytic domain (unknown origin) using Mca-Pro-Leu-Gly-Leu-Dpa-Ala-Arg-NH2 as substrate incubated for 30 mins prior to substrate addition measured after 2 to 4 hrs by fluorometric assay. A digest of the protocol: (§2)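 Catalytic domains of MMP-8, MMP-9 or MMP-14 were preincubated 30 min at 25 °C with inhibitor (six concentrations, 0.1 nM–100 μM) in 50 mM Tris-HCl pH 7.5, 200 mM NaCl, 1 mM CaCl2, 1 μM ZnCl2, 0.05% Brij-35, 1% DMSO. Substrate was added to 2.5 μM final for 2–4 h at 37 °C, then acetic acid stop. Fluorescence read at 340/405 nm, in triplicate; IC50 fitted from percent inhibition.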

For data set [4], the target named is Matrix metalloproteinase-9 (Homo sapiens, UniProt P14780). As to the kind of experiment: Inhibition of MMP9 catalytic domain (unknown origin) using Mca-Pro-Leu-Gly-Leu-Dpa-Ala-Arg-NH2 as substrate incubated for 30 mins prior to substrate addition measured after 2 to 4 hrs by fluorometric assay. An outline of the steps: as §2
Matrix metalloproteinase-9, sequence (P14780 whole entry, the tested form may be a part): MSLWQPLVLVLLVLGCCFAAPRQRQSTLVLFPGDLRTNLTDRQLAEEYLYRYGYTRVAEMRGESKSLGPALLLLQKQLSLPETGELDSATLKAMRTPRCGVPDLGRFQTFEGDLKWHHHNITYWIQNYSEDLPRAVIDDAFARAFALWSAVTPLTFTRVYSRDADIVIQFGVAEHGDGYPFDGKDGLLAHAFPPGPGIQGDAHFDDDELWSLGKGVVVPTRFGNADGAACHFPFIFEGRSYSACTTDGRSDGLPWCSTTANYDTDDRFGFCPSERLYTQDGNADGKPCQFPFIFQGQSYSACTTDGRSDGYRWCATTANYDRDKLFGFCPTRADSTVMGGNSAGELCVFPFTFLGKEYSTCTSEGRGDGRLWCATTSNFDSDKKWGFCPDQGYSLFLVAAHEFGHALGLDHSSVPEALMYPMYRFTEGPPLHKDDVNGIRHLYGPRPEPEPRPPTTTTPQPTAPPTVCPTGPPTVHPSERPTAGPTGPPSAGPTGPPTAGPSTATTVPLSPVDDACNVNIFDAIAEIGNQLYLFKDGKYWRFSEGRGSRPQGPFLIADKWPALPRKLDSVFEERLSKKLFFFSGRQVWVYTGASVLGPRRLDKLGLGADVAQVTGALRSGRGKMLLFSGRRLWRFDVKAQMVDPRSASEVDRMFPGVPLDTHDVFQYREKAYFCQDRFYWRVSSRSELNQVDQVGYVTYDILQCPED
In a further data set the target is Neutrophil collagenase (Homo sapiens, UniProt P22894). In words: Inhibition of MMP8 catalytic domain (unknown origin) using Mca-Pro-Leu-Gly-Leu-Dpa-Ala-Arg-NH2 as substrate incubated for 30 mins prior to substrate addition measured after 2 to 4 hrs by fluorometric assay. A digest of the protocol:
as §2

Data set [5] concerns the target 72 kDa type IV collagenase (Homo sapiens, UniProt P08253). In words: Inhibition of APMA-activated recombinant human MMP2 using Mca-Pro-Leu-Gly-Leu-Dpa-Ala-Arg-NH2 as substrate incubated for 30 mins prior to substrate addition measured after 2 to 4 hrs by fluorometric assay. A digest of the protocol:
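Human pro-MMP-2 was activated with 2 mM APMA for 1 h at 37 °C. Enzyme and inhibitor (six concentrations, 0.1 nM–100 μM) were preincubated 30 min at 25 °C in Tris-HCl pH 7.5 buffer with NaCl, CaCl2, ZnCl2, Brij-35 and 1% DMSO. Substrate was added to 2.5 μM final, run 2–4 h at 37 °C, and stopped with 3% acetic acid. Fluorescence read at ex 340/em 405 nm, in triplicate; IC50 from percent inhibition versus no-inhibitor controls.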

SMILES strings stand for the structures. pIC50: −log10 of the molar value. Where only a bound is given, the exact number is not on record here.

Neutrophil collagenase, sequence (P22894 whole entry, the tested form may be a part): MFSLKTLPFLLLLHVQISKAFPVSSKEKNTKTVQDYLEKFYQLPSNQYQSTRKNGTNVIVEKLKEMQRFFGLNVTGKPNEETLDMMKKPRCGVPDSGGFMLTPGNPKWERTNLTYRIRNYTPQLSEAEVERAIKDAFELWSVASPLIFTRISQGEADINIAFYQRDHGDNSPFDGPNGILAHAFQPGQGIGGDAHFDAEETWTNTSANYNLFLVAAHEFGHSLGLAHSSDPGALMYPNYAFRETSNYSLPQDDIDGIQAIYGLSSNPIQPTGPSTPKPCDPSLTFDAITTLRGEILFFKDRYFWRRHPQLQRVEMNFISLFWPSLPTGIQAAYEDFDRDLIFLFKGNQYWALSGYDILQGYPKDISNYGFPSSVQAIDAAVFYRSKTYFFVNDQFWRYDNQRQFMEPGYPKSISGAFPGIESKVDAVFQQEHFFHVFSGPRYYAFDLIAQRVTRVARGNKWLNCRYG
72 kDa type IV collagenase, sequence (P08253 whole entry): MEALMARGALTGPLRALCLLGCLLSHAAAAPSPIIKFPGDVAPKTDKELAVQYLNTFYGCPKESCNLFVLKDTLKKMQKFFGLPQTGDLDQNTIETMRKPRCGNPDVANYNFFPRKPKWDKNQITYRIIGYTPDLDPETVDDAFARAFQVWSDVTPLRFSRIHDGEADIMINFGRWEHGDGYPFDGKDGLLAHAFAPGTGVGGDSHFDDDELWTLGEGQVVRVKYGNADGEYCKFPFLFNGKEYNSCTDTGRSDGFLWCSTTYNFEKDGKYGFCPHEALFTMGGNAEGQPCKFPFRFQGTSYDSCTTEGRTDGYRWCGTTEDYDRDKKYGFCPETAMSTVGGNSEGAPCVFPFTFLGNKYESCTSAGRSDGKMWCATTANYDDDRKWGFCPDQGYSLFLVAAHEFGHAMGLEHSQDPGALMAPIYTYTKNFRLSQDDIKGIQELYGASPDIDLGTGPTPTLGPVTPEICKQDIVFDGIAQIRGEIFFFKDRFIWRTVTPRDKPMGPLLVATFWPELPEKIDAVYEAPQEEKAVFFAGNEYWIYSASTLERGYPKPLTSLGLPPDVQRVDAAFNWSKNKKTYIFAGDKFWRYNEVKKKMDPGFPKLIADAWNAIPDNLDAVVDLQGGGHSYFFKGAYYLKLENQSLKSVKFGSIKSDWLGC

In the case of `O=P(O)(O)C(Nc1ccc(-c2ccccc2)cc1)P(=O)(O)O`, the viability at 48 h, 100 µM in data set [1] worked out at 88%. In addition, the viability at 100 µM in data set [2] amounted to 36%. In the data set on Hydroxyapatite, the Activity is 60%. Moreover, the pIC50 in data set [3] is 4.47; in data set [4], less than 4.00; on Neutrophil collagenase, 4.52; in data set [5], less than 4.00.
With `O=P(O)(O)C(Nc1ccc(C(F)(F)F)cc1)P(=O)(O)O`, in data set [1], the viability at 48 h, 100 µM worked out at 100%. Also, in data set [2], the viability at 100 µM came to 53%. Moreover, the Activity with Hydroxyapatite came out at 42.5%. Besides, the negative-log IC50 (pIC50) was less than 4.00 in data set [3], less than 4.00 in data set [4], less than 4.00 against Neutrophil collagenase and 4.82 in data set [5].
Regarding `O=P(O)(O)C(Nc1ccc(Oc2ccc(Cl)cc2)cc1)P(=O)(O)O`, the viability at 48 h, 100 µM in data set [1] worked out at 87%. Besides, the viability at 100 µM in data set [2] worked out at 73%. Also, in the data set with Hydroxyapatite, the Activity came out at 52.1%. Also, the pIC50 is 4.12 in data set [3], 4.26 in data set [4], 4.40 at Neutrophil collagenase and 5.68 in data set [5].
With `O=P(O)(O)C(Nc1ccc(Oc2ccc(Br)cc2)cc1)P(=O)(O)O`, the viability at 48 h, 100 µM in data set [1] worked out at 90%. Moreover, the viability at 100 µM in data set [2] stood at 15.3%. Further, the Activity in the data set with Hydroxyapatite is 60.7%. Moreover, the pIC50 in data set [3] is 4.31; in data set [4] it was 4.06; at Neutrophil collagenase, 4.37; in data set [5], 5.55.
Turning to `O=P(O)(O)C(Nc1ccc(Br)cc1)P(=O)(O)O`, the viability at 48 h, 100 µM in data set [1] is 94%. For the same compound, the viability at 100 µM in data set [2] is 81%. Also, the Activity in the data set on Hydroxyapatite stood at 49%. Besides, the pIC50 was 5.41 in data set [3], 4.52 in data set [4], 5.62 against Neutrophil collagenase and 5.22 in data set [5].
On to `O=P(O)(O)C(Nc1ccc(Cl)cc1)P(=O)(O)O` [(4-CHLOROPHENYLAMINO)METHYLENEDIPHOSPHONIC ACID], for which the viability at 48 h, 100 µM in data set [1] amounted to 97%. The viability at 100 µM in data set [2] came to 86%. Further, the Activity in the data set with Hydroxyapatite was 64.2%. The pIC50 (in data set [3]; in data set [4]; at Neutrophil collagenase; in data set [5]) was less than 4.00 each time.
In the case of `O=P(O)(O)C(O)(Cn1ccnc1)P(=O)(O)O` [ZOLEDRONIC ACID], the negative-log IC50 (pIC50) in data set [3] is 4.90; in data set [4], 4.28; at Neutrophil collagenase it was 4.75; in data set [5], 5.15.
Consider `O=P(O)(O)C(Nc1cccc(Br)c1)P(=O)(O)O`, for which the viability at 48 h, 100 µM in data set [1] came to 67%. Further, in data set [2], the viability at 100 µM came out at 72%. Further, the Activity in the data set with Hydroxyapatite worked out at 70.1%. Further, the pIC50 was less than 4.00 in data set [3], less than 4.00 in data set [4], less than 4.00 against Neutrophil collagenase and 4.43 in data set [5].
On to `O=P(O)(O)C(Nc1ccc(Cl)c(Cl)c1)P(=O)(O)O` [3,4-DICHLOROPHENYLAMINOMETHYLENEBISPHOSPHONIC ACID], for which, in data set [1], the viability at 48 h, 100 µM worked out at 98%. In data set [2], the viability at 100 µM amounted to 81%. Further, in the data set on Hydroxyapatite, the Activity worked out at 53.5%. Besides, the pIC50 is 4.70 in data set [3], less than 4.00 in data set [4], 4.59 at Neutrophil collagenase and less than 4.00 in data set [5].
As to `O=P(O)(O)C(Nc1cccc2ccccc12)P(=O)(O)O`, the viability at 48 h, 100 µM in data set [1] stood at 98%. Further, the viability at 100 µM in data set [2] was 33%. In addition, the Activity in the data set with Hydroxyapatite turned out to be 51.6%. Also, the pIC50 was 4.16 in data set [3], 5.22 in data set [4], 4.21 on Neutrophil collagenase and 5.19 in data set [5].
On to `O=P(O)(O)C(Nc1ccc(Cl)cc1Cl)P(=O)(O)O` [2,4-DICHLOROPHENYLAMINOMETHYLENEBISPHOSPHONIC ACID], for which, in data set [1], the viability at 48 h, 100 µM was determined as 73%. For the same compound, the viability at 100 µM in data set [2] was determined as 59%. Further, in the data set on Hydroxyapatite, the Activity amounted to 56.8%. The negative logarithm of the IC50 (pIC50) (in data set [3]; in data set [4]; on Neutrophil collagenase; in data set [5]) was less than 4.00 throughout.
For the compound `O=P(O)(O)C(Sc1ccc(Cl)cc1)P(=O)(O)O` [TILUDRONIC ACID], in data set [1], the viability at 48 h, 100 µM came to 61%. Further, in data set [2], the viability at 100 µM was 14%. Also, the Activity in the data set with Hydroxyapatite stood at 51.5%. Further, the negative-log IC50 (pIC50) in data set [3] was 4.52; in data set [4], less than 4.00; against Neutrophil collagenase, 4.49; in data set [5], 5.14.
With `O=[N+]([O-])c1ccc(NC(P(=O)(O)O)P(=O)(O)O)cc1`, the viability at 48 h, 100 µM in data set [1] was 84%. In addition, the viability at 100 µM in data set [2] amounted to 76%. Also, in the data set on Hydroxyapatite, the Activity came to 76%. The pIC50 in data set [3] is 4.59; in data set [4], 4.70; on Neutrophil collagenase, 4.82; in data set [5], 4.70.
On to `N#Cc1ccc(NC(P(=O)(O)O)P(=O)(O)O)cc1`, for which the viability at 48 h, 100 µM in data set [1] was determined as 77%. Further, the viability at 100 µM in data set [2] is 86%. For the same compound, in the data set on Hydroxyapatite, the Activity is 76%. Moreover, the pIC50 was less than 4.00 in data set [3], less than 4.00 in data set [4], less than 4.00 against Neutrophil collagenase and 4.44 in data set [5].
Consider `O=[N+]([O-])c1cc(NC(P(=O)(O)O)P(=O)(O)O)ccc1F`, for which the viability at 48 h, 100 µM in data set [1] amounted to 69%. In addition, the viability at 100 µM in data set [2] was 69%. The Activity with Hydroxyapatite worked out at 66.2%. In addition, the pIC50 is less than 4.00 in data set [3], less than 4.00 in data set [4], less than 4.00 at Neutrophil collagenase and 4.60 in data set [5].
`O=P(O)(O)C(Nc1ccc(O)cc1)P(=O)(O)O`: in data set [1], the viability at 48 h, 100 µM turned out to be 101%. The viability at 100 µM in data set [2] was determined as 19.5%. The Activity with Hydroxyapatite was 88%. For the same compound, the negative logarithm of the IC50 (pIC50) was less than 4.00 in data set [3], less than 4.00 in data set [4], less than 4.00 against Neutrophil collagenase and 5.18 in data set [5].
For `O=[N+]([O-])c1cccc(NC(P(=O)(O)O)P(=O)(O)O)c1` [(3-NITROPHENYLAMINO)METHYLENEDIPHOSPHONIC ACID], in data set [1], the viability at 48 h, 100 µM amounted to 83%. Also, in data set [2], the viability at 100 µM was determined as 54%. Further, the Activity in the data set with Hydroxyapatite amounted to 57.8%. For the same compound, the pIC50 in data set [3] is less than 4.00; in data set [4], less than 4.00; against Neutrophil collagenase it was less than 4.00; in data set [5], 4.81.
With `Cc1ccc(NC(P(=O)(O)O)P(=O)(O)O)cc1` [(P-TOLYLAMINO)METHYLENEDIPHOSPHONIC ACID], the viability at 48 h, 100 µM in data set [1] was determined as 104%. Besides, the viability at 100 µM in data set [2] is 83%. Moreover, in the data set with Hydroxyapatite, the Activity was found to be 23.9%. Moreover, the pIC50 in data set [3] was less than 4.00; in data set [4], less than 4.00; at Neutrophil collagenase, 4.44; in data set [5], less than 4.00.
Take `O=P(O)(O)C(Nc1ccc(Oc2ccccc2)cc1)P(=O)(O)O`: the viability at 48 h, 100 µM in data set [1] amounted to 105%. Besides, the viability at 100 µM in data set [2] was found to be 44%. In addition, in the data set on Hydroxyapatite, the Activity is 66.2%. Moreover, the pIC50 was 4.37 in data set [3], less than 4.00 in data set [4], 4.36 on Neutrophil collagenase and 5.55 in data set [5].
`O=P(O)(O)C(Nc1ccccc1)P(=O)(O)O` [(PHENYLAMINO)METHYLENEDIPHOSPHONIC ACID]: in data set [1], the viability at 48 h, 100 µM was determined as 96%. Besides, the viability at 100 µM in data set [2] was 68%. Also, the Activity with Hydroxyapatite is 58%. Further, the pIC50 (in data set [3]; in data set [4]; on Neutrophil collagenase; in data set [5]) was less than 4.00 each time.

In general, pIC50 refers to the IC50 on a negative log10 scale, so that one unit is a factor of ten.
